One experiment relates to K562. As to the kind of experiment: Cytotoxicity against human K562 cells after 72 hrs by MTT assay. Conditions: K562, 72 h. The format is functional, cell-based. An outline of the steps:
(§1)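 Cells are exposed to compound for 72 h, and viability is then read by MTT assay. IC50 is reported as the mean of 3 independent measurements with SD. hFB-hTERT6 is a non-malignant human skin fibroblast line.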
In general terms: Tetrazolium dyes change colour on reduction, which living cells bring about.

Experiment [1] deals with Streptomyces fradiae. As to the kind of experiment: Antibacterial activity against Streptomyces fradiae ATCC 19609 at 0.1 nmol/disk after 24 hrs. The experiment is classed as functional. In a few lines:
(§2)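 Disk diffusion assay. Streptomyces fradiae spores are mixed into MG soft agar (0.7% agar, pH 7.5) and poured over MG agar plates (2% agar), 10⁷ spores per dish. After the agar sets, paper disks impregnated with compound are placed on the plates. Plates are incubated 24 h at 28 °C, and the diameter of the growth-inhibition halo around each disk is measured.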

Another experiment deals with HCT-116. The experiment is described as follows: Cytotoxicity against human HCT116 cells after 72 hrs by MTT assay. The format is functional, cell-based. Conditions: HCT-116, 72 h. An outline of the steps: as §1
The nature of experiment [2]: Cytotoxicity against human hFB-hTERT6 cells after 72 hrs by MTT assay. Particulars: hFB-hTERT6, 72 h. The format is cell-based. An outline of the steps: as §1
For experiment [3], the system named is Streptomyces fradiae. The experiment is described as follows: Antibacterial activity against Streptomyces fradiae ATCC 19609 at 1 nmol/disk after 24 hrs. The experiment is classed as functional. An outline of the steps:
as §2

The subject of experiment [4] is Streptomyces fradiae. As to the kind of experiment: Antibacterial activity against Streptomyces fradiae ATCC 19609 at 10 nmol/disk after 24 hrs. The experiment is classed as functional. In a few lines:
as §2

Experiment [5] relates to Streptomyces fradiae. As to the kind of experiment: Antibacterial activity against Streptomyces fradiae ATCC 19609 at 100 nmol/disk after 24 hrs. The format is functional. In a few lines:
as §2

Experiment [6] deals with Streptomyces fradiae. As to the kind of experiment: Antibacterial activity against Streptomyces fradiae ATCC 19609 at 0.001 nmol/disk after 24 hrs. The experiment is classed as functional. In a few lines: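 Disk diffusion on S. fradiae: spore suspension mixed into MG soft agar (0.7%), pH 7.5, poured over MG agar (2%) at 10⁷ spores per dish; after solidification, paper disks carrying test compound laid on lawn; grown 24 h at 28 °C; growth-inhibition halo diameter around disks measured.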

This note sets out measurements from ChEMBL document CHEMBL2384900, “Synthesis and cytotoxicity of oligomycin A derivatives modified in the side chain” (Bioorg Med Chem, 2013).

Molecules are shown by their SMILES.

For the compound `CC[C@H]1/C=C/C=C/C[C@@H](C)[C@H](O)[C@@](C)(O)C(=O)[C@@H](C)[C@H](O)[C@@H](C)C(=O)[C@@H](C)[C@H](O)[C@@H](C)/C=C/C(=O)O[C@@H]2[C@H](C)[C@H](CC1)O[C@]1(CC[C@H](C)[C@H](C[C@@H](C)OS(C)(=O)=O)O1)[C@H]2C`, the IC50 in the experiment with K562 came out at 5800 nM; in the experiment on HCT-116, 6400 nM. Moreover, the “diameter of the inhibition zone (DIZ)” value with Streptomyces fradiae [1] amounted to 9.5 mm.
`CC[C@H]1/C=C/C=C/C[C@@H](C)[C@H](O)[C@@](C)(O)C(=O)[C@@H](C)[C@H](O)[C@@H](C)C(=O)[C@@H](C)[C@H](O)[C@@H](C)/C=C/C(=O)O[C@@H]2[C@H](C)[C@H](CC1)O[C@]1(CC[C@H](C)[C@H](C[C@H](C)N=[N+]=[N-])O1)[C@H]2C`: the IC50 in the experiment on K562 amounted to 140 nM; in experiment [2] it was 1900 nM; in the experiment with HCT-116 it was 200 nM. The “diameter of the inhibition zone (DIZ)” value with Streptomyces fradiae [3] is 7.5 mm.
Take `CC[C@H]1/C=C/C=C/C[C@@H](C)[C@H](O)[C@@](C)(O)C(=O)[C@@H](C)[C@H](O)[C@@H](C)C(=O)[C@@H](C)[C@H](O)[C@@H](C)/C=C/C(=O)O[C@@H]2[C@H](C)[C@H](CC1)O[C@]1(CC[C@H](C)[C@H](C[C@H](C)n3cc(-c4ccccc4)nn3)O1)[C@H]2C`: the concentration for half-maximal inhibition (IC50) was found to be 150 nM with K562 and 3000 nM in experiment [2]. In addition, the “diameter of the inhibition zone (DIZ)” value with Streptomyces fradiae [1] came to 7.5 mm.
In the case of `CC[C@H]1/C=C/C=C/C[C@@H](C)[C@H](O)[C@@](C)(O)C(=O)[C@@H](C)[C@H](O)[C@@H](C)C(=O)[C@@H](C)[C@H](O)[C@@H](C)/C=C/C(=O)O[C@@H]2[C@H](C)[C@H](CC1)O[C@]1(CC[C@H](C)[C@H](C[C@H](C)n3cc(C(=O)OC)nn3)O1)[C@H]2C`, the “diameter of the inhibition zone (DIZ)” value in the experiment with Streptomyces fradiae [4] came to 8 mm. Besides, the IC50 worked out at 150 nM in the experiment with K562 and 2000 nM in experiment [2].
With `CC[C@H]1/C=C/C=C/C[C@@H](C)[C@H](O)[C@@](C)(O)C(=O)[C@@H](C)[C@H](O)[C@@H](C)C(=O)[C@@H](C)[C@H](O)[C@@H](C)/C=C/C(=O)O[C@@H]2[C@H](C)[C@H](CC1)O[C@]1(CC[C@H](C)[C@H](C[C@H](C)n3cc(C(=O)O)nn3)O1)[C@H]2C`, the concentration for half-maximal inhibition (IC50) is more than 12500 nM with K562 and more than 50000 nM in experiment [2]. The “diameter of the inhibition zone (DIZ)” value with Streptomyces fradiae [5] turned out to be 8 mm.
For `CC[C@H]1/C=C/C=C/C[C@@H](C)[C@H](O)[C@@](C)(O)C(=O)[C@@H](C)[C@H](O)[C@@H](C)C(=O)[C@@H](C)[C@H](O)[C@@H](C)/C=C/C(=O)O[C@@H]2[C@H](C)[C@H](CC1)O[C@]1(CC[C@H](C)[C@H](C[C@H](C)n3cc(C(=O)NCCN(C)C)nn3)O1)[C@H]2C`, the IC50 was 220 nM in the experiment on K562, 2000 nM in experiment [2] and 700 nM in the experiment with HCT-116. In addition, the “diameter of the inhibition zone (DIZ)” value in the experiment with Streptomyces fradiae [3] worked out at 8 mm.
In the case of `CC[C@@H]1/C=C/C=C/C[C@H](C)[C@H](O)[C@](C)(O)C(=O)[C@H](C)[C@@H](O)[C@H](C)C(=O)[C@H](C)[C@@H](O)[C@H](C)/C=C/C(=O)O[C@H]2[C@@H](C)[C@@H](CC1)O[C@@]1(CC[C@@H](C)[C@@H](C[C@H](C)O)O1)[C@@H]2C` [OLIGOMYCIN A], the IC50 in the experiment with K562 turned out to be 160 nM; in experiment [2], 7500 nM; in the experiment on HCT-116 it was 1000 nM. Further, the “diameter of the inhibition zone (DIZ)” value in the experiment with Streptomyces fradiae [6] amounted to 10 mm.

By IC50 is commonly meant the concentration that inhibits the measured activity by half. Read a high IC50 as a need for much substance.
